Among the data in ChEMBL document CHEMBL2146424, “Synthesis and structure-activity relationship of a novel class of 15-membered macrolide antibiotics known as '11a-azalides'” (2012) are MIC values, retold here.

Converted amounts (≈) assume the structure as drawn.

The test system of assay [1] is Streptococcus pneumoniae. Description: Antibacterial activity against MLSB-resistant Streptococcus pneumoniae 205 by broth microdilution method. It is filed as functional. The essentials: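 MIC measured by broth microdilution following CLSI guidelines for S. pneumoniae; erythromycin-susceptible and erythromycin-resistant pneumococcal strains tested, with clarithromycin as comparator in every run.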
On the technique in general: Broth dilution looks for growth in wells or tubes with falling amounts of substance.

The subject of assay [2] is Streptococcus pneumoniae. Description: Antibacterial activity against erythromycin-susceptible Streptococcus pneumoniae ATCC 49619 by broth microdilution method. The format is functional. The essentials:
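MIC read by broth microdilution following CLSI guidelines for S. pneumoniae; clarithromycin run alongside as comparator in all assays.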

As to `CCN(CC)C[C@H]1COC(=O)[C@H](C)[C@@H](O[C@H]2C[C@@](C)(OC)[C@@H](O)[C@H](C)O2)[C@H](C)[C@@H](O[C@@H]2O[C@H](C)C[C@H](N(C)C)[C@H]2O)[C@](C)(OC)C[C@@H](C)[C@H](O)[C@H](C)CN1C`, the MIC (as a rule, the least concentration at which growth counts as inhibited) in assay [1] is greater than 128 µg/mL; in assay [2] it was 128 µg/mL (≈ 162 µM).
For `CO[C@]1(C)C[C@@H](C)[C@H](O)[C@H](C)CN(C)C[C@H](COCc2ccccc2)OC(=O)[C@H](C)[C@@H](O[C@H]2C[C@@](C)(OC)[C@@H](O)[C@H](C)O2)[C@H](C)[C@H]1O[C@@H]1O[C@H](C)C[C@H](N(C)C)[C@H]1O` the same measures were 128 µg/mL (≈ 155 µM) and 0.06 µg/mL (≈ 0.0727 µM).
Turning to `CO[C@]1(C)C[C@@H](C)[C@H](O)[C@H](C)CN(C)[C@H](COCc2ccccc2)COC(=O)[C@H](C)[C@@H](O[C@H]2C[C@@](C)(OC)[C@@H](O)[C@H](C)O2)[C@H](C)[C@H]1O[C@@H]1O[C@H](C)C[C@H](N(C)C)[C@H]1O`, the values for the MIC in assay [1] and in assay [2] were 64 µg/mL (≈ 77.6 µM) and 4 µg/mL (≈ 4.85 µM), respectively.
Regarding `CO[C@]1(C)C[C@H](O[C@H]2[C@H](C)[C@@H](O[C@@H]3O[C@H](C)C[C@H](N(C)C)[C@H]3O)[C@](C)(O)C[C@@H](C)[C@H](N)[C@H](C)CN(C)CCOC(=O)[C@@H]2C)O[C@@H](C)[C@@H]1O`, the MIC in assay [1] is greater than 128 µg/mL; in assay [2], 2 µg/mL (≈ 2.9 µM).
For `CO[C@]1(C)C[C@@H](C)[C@H](O)[C@H](C)CN(C)[C@@H](CN)COC(=O)[C@H](C)[C@@H](O[C@H]2C[C@@](C)(OC)[C@@H](O)[C@H](C)O2)[C@H](C)[C@H]1O[C@@H]1O[C@H](C)C[C@H](N(C)C)[C@H]1O`, in that order: greater than 128 µg/mL and 64 µg/mL (≈ 87.2 µM).
For `CO[C@]1(C)C[C@@H](C)[C@H](O)[C@H](C)CN(C)C[C@@H](COCc2ccccc2)OC(=O)[C@H](C)[C@@H](O[C@H]2C[C@@](C)(OC)[C@@H](O)[C@H](C)O2)[C@H](C)[C@H]1O[C@@H]1O[C@H](C)C[C@H](N(C)C)[C@H]1O`, in that order: 64 µg/mL (≈ 77.6 µM) and 1 µg/mL (≈ 1.21 µM).
For the compound `CO[C@]1(C)C[C@@H](C)[C@H](O)[C@H](C)CN(C)C[C@H](CCOCc2ccccc2)OC(=O)[C@H](C)[C@@H](O[C@H]2C[C@@](C)(OC)[C@@H](O)[C@H](C)O2)[C@H](C)[C@H]1O[C@@H]1O[C@H](C)C[C@H](N(C)C)[C@H]1O`, the MIC in assay [1] is 128 µg/mL (≈ 153 µM); in assay [2], 0.12 µg/mL (≈ 0.143 µM).
As for `CO[C@]1(C)C[C@@H](C)[C@H](O)[C@H](C)CN(C)C[C@H](COc2ccc(-c3cccnc3)cc2)OC(=O)[C@H](C)[C@@H](O[C@H]2C[C@@](C)(OC)[C@@H](O)[C@H](C)O2)[C@H](C)[C@H]1O[C@@H]1O[C@H](C)C[C@H](N(C)C)[C@H]1O`, the MIC in assay [1] came to 64 µg/mL (≈ 72.1 µM); in assay [2], 0.5 µg/mL (≈ 0.563 µM).
`CO[C@]1(C)C[C@@H](C)[C@H](O)[C@H](C)CN(C)CCOC(=O)[C@H](C)[C@@H](O[C@H]2C[C@@](C)(OC)[C@@H](O)[C@H](C)O2)[C@H](C)[C@H]1O[C@@H]1O[C@H](C)C[C@H](N(C)C)[C@H]1O`: the MIC in assay [1] is greater than 128 µg/mL; in assay [2], 2 µg/mL (≈ 2.84 µM).
For `CO[C@]1(C)C[C@@H](C)[C@H](O)[C@H](C)CN(C)[C@@H](CCOCc2ccccc2)COC(=O)[C@H](C)[C@@H](O[C@H]2C[C@@](C)(OC)[C@@H](O)[C@H](C)O2)[C@H](C)[C@H]1O[C@@H]1O[C@H](C)C[C@H](N(C)C)[C@H]1O` the same measures were 64 µg/mL (≈ 76.3 µM) and 1 µg/mL (≈ 1.19 µM).
For `CO[C@]1(C)C[C@@H](C)[C@H](O)[C@H](C)CN(C)C[C@H](COc2cccc(-c3ccccc3)c2)OC(=O)[C@H](C)[C@@H](O[C@H]2C[C@@](C)(OC)[C@@H](O)[C@H](C)O2)[C@H](C)[C@H]1O[C@@H]1O[C@H](C)C[C@H](N(C)C)[C@H]1O`, in that order: 16 µg/mL (≈ 18 µM) and 1 µg/mL (≈ 1.13 µM).
As for `CO[C@]1(C)C[C@@H](C)C(=O)[C@H](C)CN(C)CCOC(=O)[C@H](C)[C@@H](O[C@H]2C[C@@](C)(OC)[C@@H](O)[C@H](C)O2)[C@H](C)[C@H]1O[C@@H]1O[C@H](C)C[C@H](N(C)C)[C@H]1O`, the MIC is greater than 128 µg/mL in assay [1] and 32 µg/mL (≈ 45.5 µM) in assay [2].
For `CCN(CCNC(=O)O[C@H]1[C@H](C)O[C@@H](O[C@H]2[C@H](C)[C@@H](O[C@@H]3O[C@H](C)C[C@H](N(C)C)[C@H]3O)[C@](C)(O)C[C@@H](C)[C@H](N)[C@H](C)CN(C)C[C@H](COCc3ccccc3)OC(=O)[C@@H]2C)C[C@@]1(C)OC)[C@@H](C)c1ccccc1OC` the same measures were 0.25 µg/mL (≈ 0.236 µM) and 0.12 µg/mL (≈ 0.113 µM).
Take `CO[C@]1(C)C[C@@H](C)[C@H](O)[C@H](C)CN(C)C[C@H](COc2ccc(-c3ccccn3)cc2)OC(=O)[C@H](C)[C@@H](O[C@H]2C[C@@](C)(OC)[C@@H](O)[C@H](C)O2)[C@H](C)[C@H]1O[C@@H]1O[C@H](C)C[C@H](N(C)C)[C@H]1O`: the MIC stood at 16 µg/mL (≈ 18 µM) in assay [1] and 0.25 µg/mL (≈ 0.281 µM) in assay [2].
Consider `CO[C@]1(C)C[C@@H](C)[C@H](O)[C@H](C)CN(C)C[C@H](COc2ccc(-c3ccccc3)cc2)OC(=O)[C@H](C)[C@@H](O[C@H]2C[C@@](C)(OC)[C@@H](O)[C@H](C)O2)[C@H](C)[C@H]1O[C@@H]1O[C@H](C)C[C@H](N(C)C)[C@H]1O`, for which the MIC stood at 8 µg/mL (≈ 9.02 µM) in assay [1] and 1 µg/mL (≈ 1.13 µM) in assay [2].
For `CO[C@]1(C)C[C@@H](C)[C@H](O)[C@H](C)CN(C)C[C@H](c2ccccc2)OC(=O)[C@H](C)[C@@H](O[C@H]2C[C@@](C)(OC)[C@@H](O)[C@H](C)O2)[C@H](C)[C@H]1O[C@@H]1O[C@H](C)C[C@H](N(C)C)[C@H]1O`, in that order: greater than 128 µg/mL and 0.5 µg/mL (≈ 0.64 µM).
For `CO[C@]1(C)C[C@H](O[C@H]2[C@H](C)[C@@H](O[C@@H]3O[C@H](C)C[C@H](N(C)C)[C@H]3O)[C@](C)(O)C[C@@H](C)[C@H](N)[C@H](C)CN(C)C[C@H](COCc3ccccc3)OC(=O)[C@@H]2C)O[C@@H](C)[C@@H]1O`, in that order: greater than 128 µg/mL and 0.12 µg/mL (≈ 0.148 µM).
Consider `CC[C@H]1OC(=O)[C@H](C)[C@@H](O[C@H]2C[C@@](C)(OC)[C@@H](O)[C@H](C)O2)[C@H](C)[C@@H](O[C@@H]2O[C@H](C)C[C@H](N(C)C)[C@H]2O)[C@](C)(OC)C[C@@H](C)C(=O)[C@H](C)[C@@H](O)[C@]1(C)O` [CLARITHROMYCIN], for which the MIC was greater than 128 µg/mL in assay [1] and 0.03 µg/mL (≈ 0.0401 µM) in assay [2].
For `CO[C@]1(C)C[C@@H](C)[C@H](O)[C@H](C)CN(C)CCOC(=O)C(C)C(=O)[C@H](C)[C@H]1O[C@@H]1O[C@H](C)C[C@H](N(C)C)[C@H]1O` (mixture of isomers) the same measures were greater than 128 µg/mL and greater than 128 µg/mL.
As for `CO[C@]1(C)C[C@@H](C)[C@H](O)[C@H](C)CN(C)C[C@H](COc2ccccc2-c2ccccc2)OC(=O)[C@H](C)[C@@H](O[C@H]2C[C@@](C)(OC)[C@@H](O)[C@H](C)O2)[C@H](C)[C@H]1O[C@@H]1O[C@H](C)C[C@H](N(C)C)[C@H]1O`, the MIC came to 16 µg/mL (≈ 18 µM) in assay [1] and 0.5 µg/mL (≈ 0.564 µM) in assay [2].
On to `CO[C@]1(C)C[C@@H](C)[C@H](O)[C@H](C)CN(C)[C@@H](COCc2ccccc2)COC(=O)[C@H](C)[C@@H](O[C@H]2C[C@@](C)(OC)[C@@H](O)[C@H](C)O2)[C@H](C)[C@H]1O[C@@H]1O[C@H](C)C[C@H](N(C)C)[C@H]1O`, for which the MIC in assay [1] is 64 µg/mL (≈ 77.6 µM); in assay [2] it was 1 µg/mL (≈ 1.21 µM).
For `CO[C@]1(C)C[C@@H](C)[C@H](O)[C@H](C)CN(C)C[C@H](COc2ccccc2)OC(=O)[C@H](C)[C@@H](O[C@H]2C[C@@](C)(OC)[C@@H](O)[C@H](C)O2)[C@H](C)[C@H]1O[C@@H]1O[C@H](C)C[C@H](N(C)C)[C@H]1O`, in that order: 32 µg/mL (≈ 39.5 µM) and 0.25 µg/mL (≈ 0.308 µM).
For `CC[C@H]1OC(=O)[C@H](C)C(=O)[C@H](C)[C@@H](O[C@@H]2O[C@H](C)C[C@H](N(C)C)[C@H]2O)[C@](C)(OC)C[C@@H](C)C(=O)[C@H](C)[C@H]2N(CCCCn3cnc(-c4cccnc4)c3)C(=O)O[C@]12C` [TELITHROMYCIN], in that order: greater than 128 µg/mL and 4 µg/mL (≈ 4.93 µM).
For `CCN(CCNC(=O)O[C@H]1[C@H](C)O[C@@H](O[C@H]2[C@H](C)[C@@H](O[C@@H]3O[C@H](C)C[C@H](N(C)C)[C@H]3O)[C@](C)(O)C[C@@H](C)[C@H](N)[C@H](C)CN(C)CCOC(=O)[C@@H]2C)C[C@@]1(C)OC)[C@@H](C)c1ccccc1OC`, in that order: 0.5 µg/mL (≈ 0.533 µM) and 0.12 µg/mL (≈ 0.128 µM).
